ChEMBL document CHEMBL1155977, “Design and one-pot synthesis of alpha-aminophosphonates and bis(alpha-aminophosphonates) by iron(III) chloride and cytotoxic activity” (Eur J Med Chem, 2009)

Legend:
Raji [1] = assay: Cytotoxicity against human Raji cells assessed as growth inhibition at 100 uM after 48 hrs by MTT assay; type: functional
In short: (§1)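 Jurkat and Raji cells in RPMI 1640 with 10% fetal bovine serum, plated at 10⁴ cells/well. Compounds in DMSO diluted into medium, tested at 0.1–100. Exposure 48 h at 37 °C, 5% CO₂. Doxorubicin positive control; 0.6% DMSO negative control. MTT added for a further 4 h; formazan dissolved in 2-propanol/DMSO/HCl (30:20:2); A570. Inhibition percentage taken at the top concentration.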

Jurkat [2] = assay: Cytotoxicity against human Jurkat cells assessed as growth inhibition at 100 uM after 48 hrs by MTT assay; type: functional; in short: as §1
MCF7 [3] = assay: Cytotoxicity against human MCF7 cells assessed as growth inhibition at 100 uM after 72 hrs by MTT assay; type: functional; conditions: MCF7, 72 h
In short: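 MCF-7 cells in RPMI 1640 with 10% fetal bovine serum, plated at 10⁴ cells/well. Compounds in DMSO diluted into medium at 0.1–100 and incubated 72 h at 37 °C, 5% CO₂. Doxorubicin served as positive control and 0.6% DMSO as negative control. MTT for 4 h; formazan dissolved in 2-propanol/DMSO/HCl (30:20:2); read at 570 nm. Inhibition percentage at the highest concentration.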

Jurkat [4] = assay: Cytotoxicity against human Jurkat cells after 48 hrs by MTT assay; type: functional, cell-based
In short: (§2)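 Cells were grown in RPMI 1640 with 10% fetal bovine serum and plated at 10⁴ cells/well. Compounds were dissolved in DMSO, diluted in medium, and tested at 0.1, 1, 10, 25, 50, 75 and 100. Incubation was at 37 °C in 5% CO₂ for 48 h (Jurkat, Raji) or 72 h (MCF-7). Controls were doxorubicin (positive) and 0.6% DMSO (negative). MTT was added for a further 4 h, formazan was dissolved in 2-propanol/DMSO/HCl (30:20:2), and absorbance was read at 570 nm.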

Raji [5] = assay: Cytotoxicity against human Raji cells after 48 hrs by MTT assay; type: functional, cell-based; in short: as §2
MCF7 [6] = assay: Cytotoxicity against human MCF7 cells after 72 hrs by MTT assay; type: functional, cell-based; conditions: MCF7, 72 h; in short: as §2

| SMILES | inhibition at 100 µM (Raji [1]) | inhibition at 100 µM (Jurkat [2]) | inhibition at 100 µM (MCF7 [3]) | IC50 (Jurkat [4]) | IC50 (Raji [5]) | IC50 (MCF7 [6]) |
| --- | --- | --- | --- | --- | --- | --- |
| CCOP(=O)(OCC)C(Nc1ccc(Cc2ccc(NC(c3ccc(N(C)C)cc3)P(=O)(OCC)OCC)cc2)cc1)c1ccc(N(C)C)cc1 (stereo not given) | 0.78% | 17.8% | 12.7% |  |  |  |
| CCOP(=O)(OCC)C(Nc1ccc(Oc2ccc(NC(c3ccccc3)P(=O)(OCC)OCC)cc2)cc1)c1ccccc1 (stereo not given) | 0% | 6.84% | 0% |  |  |  |
| CCOP(=O)(OCC)C(Nc1ccccc1)c1ccc(C(Nc2ccccc2)P(=O)(OCC)OCC)cc1 (stereo not given) | 27.2% | 36.8% | 25.4% |  |  |  |
| COc1cccc2c1C(=O)c1c(O)c3c(c(O)c1C2=O)C[C@@](O)(C(=O)CO)C[C@@H]3O[C@H]1C[C@H](N)[C@H](O)[C@H](C)O1 [DOXORUBICIN] | 66.7% | 82.3% | 65.5% |  |  |  |
| CCOP(=O)(OCC)C(Nc1nc2[nH]cnc2c(=O)[nH]1)c1ccc(C(Nc2nc3[nH]cnc3c(=O)[nH]2)P(=O)(OCC)OCC)cc1 (stereo not given) | 64.8% | 0% | 12.7% |  |  |  |
| CCOP(=O)(OCC)C(Nc1ccc(Cc2ccc(NC(c3ccc([N+](=O)[O-])cc3)P(=O)(OCC)OCC)cc2)cc1)c1ccc([N+](=O)[O-])cc1 (stereo not given) | 0% | 10.7% | 12.2% |  |  |  |
| CCOP(=O)(OCC)C(Nc1ccc(S(=O)(=O)c2ccc(NC(c3ccc(O)c(OC)c3)P(=O)(OCC)OCC)cc2)cc1)c1ccc(O)c(OC)c1 (stereo not given) | 0% | 15.6% | 16.6% |  |  |  |
| CCOP(=O)(OCC)C(Nc1ccc(Cc2ccc(NC(c3cc(OC)c(OC)c(OC)c3)P(=O)(OCC)OCC)cc2)cc1)c1cc(OC)c(OC)c(OC)c1 (stereo not given) | 0% | 20.1% | 3.5% |  |  |  |
| CCOP(=O)(OCC)C(Nc1ccc(Cc2ccc(NC(c3ccccc3)P(=O)(OCC)OCC)cc2)cc1)c1ccccc1 (stereo not given) | 6.41% | 28% | 13.9% |  |  |  |
| CCOP(=O)(OCC)C(Nc1ccc(C(=O)c2ccc(NC(c3ccccc3)P(=O)(OCC)OCC)cc2)cc1)c1ccccc1 (stereo not given) | 0% | 15.8% | 10.2% |  |  |  |
| CCOP(=O)(OCC)C(NCCc1c[nH]c2ccccc12)c1ccc(C(NCCc2c[nH]c3ccccc23)P(=O)(OCC)OCC)cc1 (stereo not given) | 64.8% | 68.4% | 54.2% | 24.3 µM | 45.2 µM | 67.5 µM |
| CCOP(=O)(OCC)C(Nc1ccc(Cc2ccc(NC(c3ccc(O)c(OC)c3)P(=O)(OCC)OCC)cc2)cc1)c1ccc(O)c(OC)c1 (stereo not given) | 56.2% | 40.1% | 29.1% |  | 58.6 µM |  |
